Only some compounds are listed: those with a hit (about 3.2% of all), similar ones and a draw of the others.
OX1R antag-1 – antagonists of human orexin 1 receptor (OX1R); OX1R-expressing cells, FRET antagonist read-out; AID 485270; hit rate 1.8% among 330,000; O43613; inhibition, % at 6.6 µM; in the data active = inhibition mostly above about 38%, no sharp cut-off; inactive = mostly below about 40%
CHO parental Ca – counter-screen: ATP calcium response change in parental CHO cells | parental CHO-K1, ATP-induced calcium, Fluo-8 fluorescence | inhibition, % at 5.6 µM | hit rate 0.63% among 330,000;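 active = inhibition above that plate's mean sample inhibition plus 3 SD, cut at about 26% in these data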
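Test system: parental CHO cells; detection: calcium-sensitive Fluo-8 fluorescence; evaluation: percent inhibition of calcium signal; also added: ATP as calcium-mobilizing challenge; repeats: one well per compound; control set: ATP-challenged DMSO wells low, unchallenged DMSO wells high; compound: single nominal dose of 5.6 µM per compound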
TRPML3 ag – activates the human TRPML3 channel; HEK293 TRPML3-YFP, Fluo-8 calcium fluorescence; 100% = the carbachol control signal; activation, % at 3 µM; hit rate 0.29% among 220,000; Q8TDD5;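 active = activation above its plate's cutoff, the mean activation of the plate's test wells plus 3 SD, cut at about 12% in these data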
Target sequence (Q8TDD5 whole entry, looked up): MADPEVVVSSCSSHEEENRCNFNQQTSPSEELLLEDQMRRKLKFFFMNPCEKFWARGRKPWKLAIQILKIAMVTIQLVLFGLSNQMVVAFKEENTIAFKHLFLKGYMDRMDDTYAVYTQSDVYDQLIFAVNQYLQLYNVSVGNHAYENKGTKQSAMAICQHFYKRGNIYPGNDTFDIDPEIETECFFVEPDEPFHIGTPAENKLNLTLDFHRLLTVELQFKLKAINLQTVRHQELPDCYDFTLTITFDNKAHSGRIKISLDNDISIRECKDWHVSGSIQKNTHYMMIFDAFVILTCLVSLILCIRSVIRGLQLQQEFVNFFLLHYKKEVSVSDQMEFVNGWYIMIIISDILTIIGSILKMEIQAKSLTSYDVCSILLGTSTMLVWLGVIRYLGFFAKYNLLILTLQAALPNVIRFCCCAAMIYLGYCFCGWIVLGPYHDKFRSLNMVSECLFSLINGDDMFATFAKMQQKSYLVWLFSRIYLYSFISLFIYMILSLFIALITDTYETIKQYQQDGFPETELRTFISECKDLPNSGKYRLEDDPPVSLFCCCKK
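Test system: HEK293 cells stably carrying human TRPML3-YFP; Doses: single dose, 3 µM final nominal compound, 0.3% DMSO final; Schedule: dye loading 1 h 37 °C then 30 min ambient, 125 s read; Technique: Fluo-8 calcium fluorescence; Benchmarks: high control carbachol 87 µM, low control DMSO.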
OX1R antag-2 – blocks the human orexin 1 receptor. O43613. CHO/OX1R cells, Fluo-8 calcium fluorescence, orexin A. inhibition, % at 5 µM. hit rate 0.43% among 330,000;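 active = inhibition above its plate's threshold, mean inhibition of all tested compounds on the plate plus 3 SD, cut at about 37% in these data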
TRPN1 ag – zebrafish TRPN1 (NompC) channel agonism; HEK293 zebrafish TRPN1-YFP, Fluo-8 calcium fluorescence; 100% = response to 87 µM carbachol; activation, % at 3 µM; AID 1424; hit rate 0.18% among 220,000;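 active = activation above its plate's cutoff, the mean activation of test wells on that plate plus 3 SD, cut at about 19% in these data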
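System: zebrafish TRPN1-YFP in HEK293 cells / Dosing: 3 µM single point / Timing: dye loading 1 h at 37 °C, then 30 min room temperature / Signal: Fluo-8 calcium fluorescence, excitation 470-495 nm, emission 515-575 nm / Read-out basis: percent activation from peak over basal fluorescence ratio, control-normalized / Control set: high carbachol 87 µM, low DMSO alone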
GPR7 antagonist – human neuropeptides B/W receptor 1 antagonism. GPR7-expressing cells, fluorescence antagonist assay. inhibition, % at 4.4 µM. hit rate 1.1% among 290,000. AID 1861; in the data active = inhibition above about 16%, passing the limit was not always enough;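 also: cells stimulated with the agonist NPW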
OX1R HTRF confirm – OX1R (human) antagonism, HTRF confirmed. shares compounds with OX1R antag-1. OX1R-expressing cells, HTRF antagonist assay. inhibition, % at 6.6 µM. hit rate 49% among 1,800; in the data active = inhibition above about 55%;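 also: CHO cells expressing OX1R stimulated with orexin A at about EC80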
CHO-K1 HTRF – signal in parental CHO-K1 cells, OX1R antagonist counter-screen; shares compounds with OX1R antag-1; HTRF counterscreen; inhibition, % at 6.6 µM; hit rate 48% among 1,800; AID 493232; in the data active = inhibition above about 17%
A number is an active result; 0 = inactive; - = no result shown.

SMILES	OX1R antag-1	CHO parental Ca	TRPML3 ag	OX1R antag-2	TRPN1 ag	GPR7 antagonist	OX1R HTRF confirm	CHO-K1 HTRF
O=C(Nc1cccnc1)c1ccc([N+](=O)[O-])o1	79	0	-	0	-	0	58	88
CN(C)CCNC(=O)c1cc2c(s1)-c1ccccc1OC2	0	0	0	0	0	0	-	-
CC(=O)Nc1ccc(NC(=O)C(C)OC(=O)CCCOc2ccc(Cl)c(C)c2)cc1 (stereo unspecified)	85	0	-	0	-	0	78	0
Cc1ccc(C(=O)NNC(=O)/C=C\C(=O)O)cc1	0	0	0	0	0	0	-	-
C[C@H](NC(N)=O)C(=O)Nc1ccc(N2CCOCC2)c(S(=O)(=O)Nc2ccc(Cl)cc2)c1	0	0	-	0	-	-	-	-
O=C1c2ccc([N+](=O)[O-])cc2C(=O)N1c1ccc([N+](=O)[O-])cn1	95	0	-	0	-	-	0	63
O=C(CN1C(=O)c2cccc3cccc(c23)C1=O)N1CCOCC1	104	0	0	0	0	0	0	87
CCOC(=O)N1CCC(NC(=S)Nc2ccc3nc(N4CCN(C)CC4)cc(C)c3c2)CC1	105	0	0	0	0	0	0	0
O=C(O)c1cccc2c1C(=O)c1cccc3snc-2c13	88	0	0	0	0	0	55	78
O=C(Nc1ccc2ccccc2n1)c1ccccc1Cl	0	0	-	0	-	0	-	-
C=CCOc1nc2c(c(=O)n(C)c(=O)n2C)n1C	0	0	0	0	0	0	-	-
CC1(C)Cc2ccccc2C2=NNC(=O)C2=N1	117	0	0	0	0	0	0	78
CCOCCCNC(=O)CN1C(=O)/C(=C/c2ccccc2)Sc2ccccc21	81	0	0	0	0	0	87	0
CCOC(=O)c1oc2ccc(S(=O)(=O)n3nc(-c4ccc(OC)cc4)cc3N)cc2c1C	0	0	0	0	0	0	-	-
Cc1ccc2nsnc2c1S(=O)(=O)N1CCN(C)CC1	0	0	-	0	-	0	-	-
Cc1ccc(C2CC(c3cccs3)=NN2C(=O)CSc2nc(=O)n3cc(C)ccc3n2)cc1 (stereo unspecified)	0	0	-	0	-	-	-	-
Cc1[nH]c2ccccc2c1/C=N/Nc1nncn1N	139	0	0	0	0	0	0	0
CN1C2=CC=CC=CC2=[N+](C)C12C=CC(=[N+]([O-])[O-])C=C2[N+](=O)[O-] (stereo unspecified)	144	0	0	0	0	0	68	90
CN(C)c1ccc(C(C(=O)NC2CCCC2)N(C(=O)c2csnn2)C2CC2)cc1 (stereo unspecified)	0	0	-	0	-	0	-	-
Cc1ccccc1Nc1nc(N)nc(COC(=O)[C@@H](NC(=O)c2c(F)cccc2F)C(C)C)n1	0	0	-	0	-	-	-	-
COc1ccc(OCc2cc(C(=O)NC(C)Cc3cnccn3)no2)c(Cl)c1 (stereo unspecified)	0	0	-	0	-	0	-	-
CN(C)c1cccc(NC(=O)c2ccco2)c1	0	0	0	0	0	0	-	-
CCN1C(=O)/C(=C2/SC(C)=C(C)N2CC)SC1=S	96	0	0	0	0	0	84	0
N#Cc1cc(NCC2CCCO2)c([N+](=O)[O-])cc1C#N (stereo unspecified)	126	0	0	0	0	0	0	71
COc1ccc(S(=O)(=O)Nc2c(O)ccc3ccccc23)cc1OC	77	0	-	0	-	-	72	0
SMILES	OX1R antag-1	CHO parental Ca	TRPML3 ag	OX1R antag-2	TRPN1 ag	GPR7 antagonist	OX1R HTRF confirm	CHO-K1 HTRF
COc1ccc(C(=O)CN2CCN(CCN3C(=O)c4cccc5cccc(c45)C3=O)CC2)cc1	91	0	-	0	-	-	0	21
CN1CCC(=NNC(=O)CN(c2ccc([N+](=O)[O-])cc2)S(=O)(=O)c2ccccc2)CC1	0	0	-	0	-	0	-	-
O=C(CN(Cc1cccs1)C(=O)CNS(=O)(=O)c1ccc(Cl)cc1)NCC1CCCO1 (stereo unspecified)	0	0	0	0	0	0	-	-
Cc1ccc(/C=C2/Sc3ccccc3N(CC(=O)NCCCOC(C)C)C2=O)cc1	84	0	0	0	0	0	70	0
Cc1cc(C)nc(NC(=O)c2ccc([N+](=O)[O-])o2)n1	78	0	0	0	0	0	0	80
CN(C(=O)COC(=O)CSc1ccc(C(N)=O)cc1[N+](=O)[O-])C1CCS(=O)(=O)C1 (stereo unspecified)	77	0	-	0	-	-	0	69
CCN(Cc1ccncc1)Cc1cn[nH]c1-c1cc(OC)c(OC)c(OC)c1	0	0	0	0	0	0	-	-
CCn1c(C)cc(O)c(C(=O)Nc2cccc(Cl)c2)c1=O	0	0	-	0	-	0	-	-
O=C(CNC(=O)c1ccccc1)N/N=C/c1ccc([N+](=O)[O-])o1	98	0	0	0	0	0	0	75
CC(=O)N1C(=O)c2cccc3cccc(c23)C(=O)N1C(C)=O	116	0	0	0	0	0	0	65
COc1ccc(CN2C(=O)c3ccccc3C2C(=O)NC2CCCC(C)C2C)c(OC)c1 (stereo unspecified)	-	-	0	-	0	0	-	-
CCOCCOC(=O)c1cccc2c1-c1ccccc1C2=O	0	0	-	0	-	0	-	-
N=c1c(C(=O)NCc2ccccc2)cc2c(=O)n3ccccc3nc2n1Cc1ccco1	78	0	0	0	0	0	0	0
Cc1ccc(N2CN=c3s/c(=C\c4cccnc4)c(=O)n3C2)cc1	99	0	0	0	0	0	0	49
Oc1ccc2ccccc2c1N=Nc1ccccn1	86	0	0	0	0	0	0	29
O=[N+]([O-])c1cnccc1Nc1ccc(F)cc1	127	0	0	0	0	0	0	33
CC1=CC(=NOC(=O)c2cccc([N+](=O)[O-])c2)C=C(C)C1=O	118	0	0	0	0	0	0	18
O=c1c2ccccc2nc2ccc(N3CCOCC3)nn12	94	0	0	0	0	0	0	37
O=C(O)Cc1ccc(NC(=O)c2ccc3c(c2)C(=O)N(CC2CCCO2)C3=O)cc1 (stereo unspecified)	79	0	-	0	-	0	0	43
CCn1c2c(c(=N)c3c1CCC3)CCCC2	0	0	0	0	0	0	-	-
CCN(CC)C(=O)CSc1nnc2nnc3cc(C)ccc3n12	91	0	0	0	0	0	60	103
O=C(NNC(=O)c1ccc([N+](=O)[O-])o1)c1ccccc1	136	0	0	0	0	0	59	64
CC1(C)C(=O)Nc2ccccc2N1C(=O)COC(=O)/C=C/c1ccc(OC(F)F)cc1	0	0	-	0	-	-	-	-
CCCCCn1c(=O)[nH]c2cc(C(=O)NCCc3ccc(OC)c(OC)c3)ccc2c1=O	0	0	0	0	0	0	-	-

Source: PubChem
